Here are results for 30 compounds from ChEMBL document CHEMBL1133681, “Synthesis and opioid receptor affinity of a series of 2, 4-diaryl-substituted 3,7-diazabicylononanones” (J Med Chem, 2000).

Where “and” joins values, the source holds several entries; their conditions need not be identical. Equal values may be shown once.

The target of data set [1] is T1, Kappa-type opioid receptor (Homo sapiens, UniProt P41145). As to the kind of experiment: (§1) Inhibition against [3H]diprenorphine human Opioid receptor kappa 1 at 10 umol/L.
Data set [2] addresses Delta-type opioid receptor (Rattus norvegicus) (UniProt P33533). Kind of data set: Inhibition against [3H]D-Ala-deltorphin opioid receptor delta 2 in rat brain membranes at 1 umol/L. Format: cell membranes. The method, boiled down: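 Rat brain membranes (without cerebellum, pons, medulla oblongata); 1 nM [3H]-D-Ala-deltorphine; no preincubation; 50 mM Tris-HCl pH 7.4 with BSA and 4.5 mM MgCl2; 37 °C 90 min; nonspecific binding with 10^-5 M naloxone; triplicate, GF/B filtration, scintillation counting.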

Data set [3] concerns the target Mu-type opioid receptor (Rattus norvegicus) (UniProt P33535). Kind of data set: Inhibition against [3H]naloxone opioid receptor mu 1 in rat brain membranes at 1 umol/L. Format: cell membranes. The method, boiled down:
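Rat brain membranes (without cerebellum); 1 nM [3H]naloxone; preincubation 37 °C 40 min; incubation 50 mM Tris-HCl pH 7.4, 25 °C 30 min; nonspecific binding with 10^-5 M naloxone; triplicate, GF/B filtration, three ice-cold washes, scintillation counting.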

Data set [4] concerns the target Delta-type opioid receptor (Rattus norvegicus) (UniProt P33533). Kind of data set: Inhibition against [3H]DPDPE Opioid receptor delta 1 in rat brain membranes at 1 umol/L. It is filed as cell membranes. The method, boiled down: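 Rat brain membranes (without cerebellum, pons, medulla oblongata); 0.25 nM [3H]Cl-DPDPE; preincubation 25 °C 30 min; 50 mM Tris-HCl pH 7.4 with BSA, 45 μM PMSF, 4.5 mM MgCl2; 25 °C 240 min; nonspecific binding with 10^-3 M naloxone; triplicate, filtration, scintillation counting.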

Data set [5] can be described thus: Acid dissociation constant was measured in experiment 2. Particulars: read-out: pKa2. Format: ADME.
The target in data set [6] is T1, Kappa-type opioid receptor. As to the kind of experiment: Inhibition against [3H]diprenorphine human Opioid receptor kappa 1 […] at 10 umol/L. Format: cell membranes.
The nature of data set [7]: Acid dissociation constant was measured in experiment 1. It is filed as ADME. Particulars: read-out: pKa1.
Data set [8] concerns the target Kappa-type opioid receptor (Rattus norvegicus) (UniProt P34975). As to the kind of experiment: Inhibition against [3H]-CI 977 rat Opioid receptor kappa 1 at 10 umol/L.
Data set [9] has as its target T1, Kappa-type opioid receptor. Kind of data set: Inhibition against [3H]diprenorphine human Opioid receptor kappa 1.
Data set [10] has as its target T1, Kappa-type opioid receptor. The data set is described as §1. The source holds these as a separate data set.
Data set [11] can be described thus: Acid dissociation constant was measured in experiment 3. It is filed as ADME. Conditions: read-out: pKa3.
Data set [12] is described as follows: Acid dissociation constant was measured in experiment 4. Conditions: read-out: pKa4. It is filed as ADME.
In data set [13] the target is T1, Kappa-type opioid receptor. Kind of data set: Inhibition against [3H]diprenorphine human Opioid receptor kappa 1 at 10 uM/L.
In data set [14] the target is Kappa-type opioid receptor (Mus musculus) (UniProt P33534). Kind of data set: Antinociceptive activity evaluated against Opioid receptor kappa 1 in mice by writhing test (administered intravenously). The method, boiled down: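 Male NMRI mice (31-37 g); writhing induced by ip 0.35 mL of 0.02% phenylquinone; writhes counted 5–20 min after phenylquinone; food and water withdrawn during test; compound given iv; ED50 derived.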

The target is the same in data set [15]. As to the kind of experiment: Antinociceptive activity evaluated against Opioid receptor kappa 1 in mice by tail-flick assay (administered intravenously). The method, boiled down:
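Male NMRI mice (23-26 g), group-housed, ~22 °C, 12-h light-dark cycle; food and water withdrawn during testing; compound given iv; tail-flick response; ED50 derived.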

Chain of Kappa-type opioid receptor (Rattus norvegicus) (P34975 whole entry, looked up): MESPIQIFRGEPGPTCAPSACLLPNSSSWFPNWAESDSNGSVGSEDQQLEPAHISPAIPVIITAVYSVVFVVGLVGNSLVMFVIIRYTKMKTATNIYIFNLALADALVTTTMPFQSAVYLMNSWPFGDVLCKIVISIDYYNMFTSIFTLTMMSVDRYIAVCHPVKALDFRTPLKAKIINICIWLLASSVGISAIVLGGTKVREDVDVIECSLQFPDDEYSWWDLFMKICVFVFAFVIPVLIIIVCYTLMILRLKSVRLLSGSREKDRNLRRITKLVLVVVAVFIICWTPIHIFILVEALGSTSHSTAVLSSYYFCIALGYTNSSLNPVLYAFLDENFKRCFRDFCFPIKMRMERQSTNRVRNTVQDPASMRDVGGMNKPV
Chain of Mu-type opioid receptor (Rattus norvegicus) (P33535 whole entry): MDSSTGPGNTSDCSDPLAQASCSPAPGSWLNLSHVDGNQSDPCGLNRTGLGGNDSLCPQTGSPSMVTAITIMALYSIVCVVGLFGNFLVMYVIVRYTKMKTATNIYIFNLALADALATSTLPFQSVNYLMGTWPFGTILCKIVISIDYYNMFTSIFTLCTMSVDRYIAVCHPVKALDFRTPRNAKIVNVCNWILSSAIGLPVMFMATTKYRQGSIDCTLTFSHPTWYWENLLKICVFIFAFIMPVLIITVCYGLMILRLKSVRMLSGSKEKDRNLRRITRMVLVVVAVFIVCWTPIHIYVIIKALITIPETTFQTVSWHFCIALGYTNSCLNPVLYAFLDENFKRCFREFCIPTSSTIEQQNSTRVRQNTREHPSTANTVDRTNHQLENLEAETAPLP
T1 sequence (P41145 whole entry): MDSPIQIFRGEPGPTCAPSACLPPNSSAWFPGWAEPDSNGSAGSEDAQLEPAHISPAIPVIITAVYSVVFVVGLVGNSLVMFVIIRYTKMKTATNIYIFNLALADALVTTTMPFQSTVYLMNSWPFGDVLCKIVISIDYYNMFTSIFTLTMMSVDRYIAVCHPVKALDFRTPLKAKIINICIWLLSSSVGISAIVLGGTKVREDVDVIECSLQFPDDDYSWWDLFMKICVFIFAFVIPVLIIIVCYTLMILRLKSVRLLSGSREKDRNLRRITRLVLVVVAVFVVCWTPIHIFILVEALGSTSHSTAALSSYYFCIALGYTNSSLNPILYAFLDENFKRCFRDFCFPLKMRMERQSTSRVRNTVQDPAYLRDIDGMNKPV
Chain of Delta-type opioid receptor (Rattus norvegicus) (P33533 whole entry): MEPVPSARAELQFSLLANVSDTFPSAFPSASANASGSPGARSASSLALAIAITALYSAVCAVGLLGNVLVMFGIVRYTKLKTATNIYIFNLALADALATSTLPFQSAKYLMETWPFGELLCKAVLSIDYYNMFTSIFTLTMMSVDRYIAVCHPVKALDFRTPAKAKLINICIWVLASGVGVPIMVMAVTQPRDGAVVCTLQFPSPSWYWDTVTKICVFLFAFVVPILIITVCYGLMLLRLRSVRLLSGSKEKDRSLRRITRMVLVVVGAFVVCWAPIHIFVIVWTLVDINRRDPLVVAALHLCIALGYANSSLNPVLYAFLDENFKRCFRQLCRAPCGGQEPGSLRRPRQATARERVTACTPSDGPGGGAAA
Chain of Kappa-type opioid receptor (Mus musculus) (P33534 whole entry): as the sequence (P34975 whole entry, looked up) above, with E11D, A17S, P51S, V308A counted along it

`CCOC(=O)C12CN(C)CC(C(=O)OCC)(C1=O)C(c1cccc(O)c1)N(C)C2c1cccc(O)c1` (stereo unspecified): the inhibition was 92.7% in [1], 6.9% in data set [2] and 10.5% in data set [3].
For the compound `COC(=O)C12CN(C)CC(C(=O)OC)(C1=O)C(c1cccc([N+](=O)[O-])c1)N(C)C2c1cccc([N+](=O)[O-])c1` (stereo unspecified), the inhibition is 10% in [1], -7.9% in [2] and 14% in data set [4].
`COC(=O)C12CN(C)CC(C(=O)OC)(C1=O)C(c1cccc(Cl)c1)N(C)C2c1cccc(Cl)c1` (stereo unspecified): the pKa worked out at 9.51 in data set [5] and 10.6 in [7]. Besides, the inhibition is 42.3% in data set [6], -0.8% in data set [4] and 8.8% in data set [3].
For `COC(=O)C12CN(C)CC(C(=O)OC)(C1=O)C(c1ccc([N+](=O)[O-])cc1)N(C)C2c1ccc([N+](=O)[O-])cc1` (trans isomer), the results for the inhibition in data set [2], in data set [3] and in data set [8] were -4%, 4.8% and 27.8%, respectively.
For the compound `COC(=O)C12CN(C)CC(C(=O)OC)(C1=O)C(c1ccc(Cl)c(Cl)c1)N(C)C2c1ccc(Cl)c(Cl)c1` (stereo unspecified), the inhibition in [1] is 38.9%; in data set [2], -5.3%; in data set [3], 6.1%.
For the compound `COC(=O)C12CN(C)CC(C(=O)OC)(C1=O)C(c1cccc(C#N)c1)N(C)C2c1cccc(C#N)c1` (stereo unspecified), the inhibition in data set [1] was 35.5%; in data set [2], 5%; in [3], 9.3%.
As for `COC(=O)C12CN(C)CC(C(=O)OC)(C1=O)C(c1cccc(C)c1)N(C)C2c1cccc(C)c1` (stereo unspecified), the inhibition is 3.4% in data set [4] and -5.9% in [3].
In turn, `COC(=O)C12CN(C)CC(C(=O)OC)(C1=O)C(c1ccc3ccccc3n1)N(C)C2c1ccc2ccccc2n1` (stereo unspecified) returned a Ki in [9] of 0.19 µM. Also, the inhibition was 11.8% in data set [2] and 36.6% in data set [3].
For the compound `CN1CC2(C(=O)O)C(=O)C(C(=O)O)(C1)C(c1ccccc1)N(C)C2c1ccccc1` (stereo unspecified), the Ki in data set [10] was determined as 0.21 µM. Besides, the results for the inhibition in [2], in data set [4] and in data set [3] were -1.6%, -0.3% and 14.5%, respectively.
With `COC(=O)C12CN(C)CC(C(=O)OC)(C1=O)C(c1ccc(O)cc1)N(C)C2c1ccc(O)cc1` (stereo unspecified), the inhibition in data set [1] amounted to 8.4%; in [2], 7.3%; in data set [3] it was 14.2%.
`COC(=O)C12C[N+](C)(C)CC(C(=O)OC)(C1=O)C(c1ccccn1)N(C)C2c1ccccn1` (stereo unspecified): the values for the inhibition in data set [2], in data set [3] and in [8] were 3.3%, 29.2% and 96.4%, respectively.
As for `COC(=O)C12CN(C)CC(C(=O)OC)(C1=O)C(c1ccc([N+](=O)[O-])cc1)N(C)C2c1ccc([N+](=O)[O-])cc1` (stereo in doubt), the inhibition in data set [2] was -3.1%; in data set [3], 4.6%.
On to `COC(=O)C12CN(C)CC(C(=O)OC)(C1=O)C(c1cccc3ccccc13)N(C)C2c1cccc2ccccc12` (stereo unspecified), for which the inhibition worked out at 7.8% in [1] and 1.8% in data set [2].
Consider `COC(=O)C12CN(C)CC(C(=O)OC)(C1=O)C(c1ccccc1F)N(C)C2c1ccccc1F` (stereo unspecified), for which the inhibition in data set [1] is 47.7%; in [2] it was 1.5%; in data set [3], -9.2%.
The corresponding values for `COC(=O)C12CN(C)CC(C(=O)OC)(C1=O)C(c1ccccc1[N+](=O)[O-])N(C)C2c1ccccc1[N+](=O)[O-]` (stereo unspecified) are 3.4%, -1.1% and 2.9%.
On to `COC(=O)C12CN(C)CC(C(=O)OC)(C1=O)C(c1ccc(F)cc1)N(C)C2c1ccc(F)cc1` (stereo unspecified), for which the Ki in [10] came out at 0.14 µM. Also, the figures for the inhibition in data set [2] and in [3] were 0.4% and 10.1%, respectively.
Regarding `COC(=O)C12CN(C)CC(C(=O)OC)(C1=O)C(c1ccccc1Cl)N(C)C2c1ccccc1Cl` (stereo unspecified), the inhibition in data set [1] was 65.4%; in data set [2], 1.9%; in data set [3], 2.7%.
In data set [9], `CCOC(=O)C12CN(C)CC(C(=O)OCC)(C1=O)C(c1ccc(Cl)cc1)N(C)C2c1ccc(Cl)cc1` (stereo unspecified) gave an inhibition constant (Ki) of 1.98 µM. Further, the inhibition is 1.8% in data set [2] and -5% in data set [3].
Regarding `COC(=O)C12CN(C)CC(C(=O)OC)(C1=O)C(c1ccc(C#N)cc1)N(C)C2c1ccc(C#N)cc1` (stereo unspecified), the inhibition in [1] stood at 17.2%; in data set [2], 3.2%; in data set [3], 5.6%.
For the compound `COC(=O)C12CN(C)CC(C(=O)OC)(C1=O)C(c1ccc(OC)cc1)N(C)C2c1ccc(OC)cc1` (stereo unspecified), the pKa was 5.51 in data set [5] and 9.05 in data set [7]. In data set [10], this compound registered a Ki of 0.018 µM. The inhibition came out at 3% in data set [2] and 26.5% in data set [3].
With `COC(=O)C12CN(C)CC(C(=O)OC)(C1=O)C(c1cccc(F)c1)N(C)C2c1cccc(F)c1` (stereo unspecified), the pKa in data set [5] came to 10.7; in data set [7], 13.1. Besides, in [9], the Ki amounted to 0.026 µM. Besides, the results for the inhibition in data set [2] and in [3] were 3.2% and 5%, respectively.
For `COC(=O)C12CN(C)CC(C(=O)OC)(C1=O)C(c1ccccn1)N(C)C2c1ccccn1` (stereo unspecified), the pKa turned out to be 3.47 in [11] and 2.03 in [12]. The inhibition in [13] was 61.7%; in data set [1], 65% and 62.6%; in data set [2] it was -5.9% and -6.6%; in data set [4], 5%; in data set [3], 32.4% and 20% and 37.6%. For the same compound, the ED50 in data set [14] amounted to 1.05 mg/kg; in data set [15] it was 6.7 mg/kg.
With `CCOC(=O)C12CN(C)CC(C(=O)OCC)(C1=O)C(c1cccc([N+](=O)[O-])c1)N(C)C2c1cccc([N+](=O)[O-])c1` (stereo unspecified), the inhibition in [2] came out at 6.1%; in [3], 2.3%; in [8] it was 5.9%.
For the compound `COC(=O)C12CN(C)CC(C(=O)OC)(C1=O)C(c1ccncc1)N(C)C2c1ccncc1` (stereo unspecified), the inhibition in data set [1] is 12.5%; in data set [2] it was -9%; in data set [3] it was 3.1%.
Consider `COC(=O)C12CN(C)CC(C(=O)OC)(C1=O)C(c1ccnc3ccccc13)N(C)C2c1ccnc2ccccc12` (stereo unspecified), for which the inhibition is 25.8% in [1], 1.2% in [2] and -7.1% in data set [3].
On to `COC(=O)C12CN(C)CC(C(=O)OC)(C1=O)C(c1cccnc1)N(C)C2c1cccnc1` (stereo unspecified), for which the figures for the inhibition in data set [1], in data set [2] and in [3] were 54.8%, 1.1% and 30.7%, respectively.
Regarding `COC(=O)C12CN(C)CC(C(=O)OC)(C1=O)C(c1ccc(Cl)cc1)N(C)C2c1ccc(Cl)cc1` (stereo unspecified), the inhibition in [1] is 63%; in [2], -2.1%; in [3], 2.2%.
As to `COC(=O)C12CN(C)CC(C(=O)OC)(C1=O)C(c1cccc(O)c1)N(C)C2c1cccc(O)c1` (stereo unspecified), the pKa in data set [11] came to 9.12; in data set [12], 9.21; in data set [5], 7.97; in data set [7], 10.3. Further, the inhibition in [4] worked out at 27%; in [3], 35.6%.
`COC(=O)C12CN(C)CC(C(=O)OC)(C1=O)C(c1ccc3ccccc3c1)N(C)C2c1ccc2ccccc2c1` (stereo unspecified): the inhibition is 18.6% in [1] and -2.1% in data set [2].
For `COC(=O)C12CN(C)CC(C(=O)OC)(C1=O)C(c1cccc(OC)c1)N(C)C2c1cccc(OC)c1` (stereo unspecified), the inhibition in data set [1] was 52.2%; in [2] it was -1.6%.
